How the values were obtained:
[1] = system: Malme-3M; assay: Cytotoxicity against human MALME-3M cells; assay type: cell-based
Method in brief: (§1)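 NCI 60 human tumour cell line screen, second stage at five concentrations (100, 10, 1.0, 0.1 and 0.01 μM). Continuous drug exposure for 48 h, with cell growth estimated by sulforhodamine B protein staining. GI50 is the drug concentration giving a 50% reduction in net protein increase relative to control cells over the incubation.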

[2] = system: SR; assay: Anticancer activity against human SR cells after 48 hrs by sulforhodamine B assay; assay type: functional
Method in brief: (§2)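 NCI 60-cell-line screen, second stage. Five concentration levels (100, 10, 1.0, 0.1 and 0.01 μM), 48 h continuous drug exposure. Cell growth was estimated by sulforhodamine B protein staining. GI50 is the concentration giving a 50% reduction in net protein increase relative to control cells over the drug incubation. Compounds entered this stage after an earlier single-dose screen.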

[3] = system: TK-10; assay: Cytotoxicity against human TK10 cells; assay type: cell-based
Method in brief: (§3)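 NCI 60 human tumour cell line screen; five concentration levels (100, 10, 1.0, 0.1 and 0.01 μM), 48 h continuous drug exposure. Cell growth estimated by sulforhodamine B (SRB) protein staining. GI50 taken as the drug concentration giving a 50% reduction in net protein increase relative to control cells over the incubation.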

[4] = system: ACHN; assay: Anticancer activity against human ACHN cells after 48 hrs by sulforhodamine B assay; assay type: functional
Method in brief: (§4)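 NCI 60-cell-line in vitro screen, second stage: five concentration levels (100, 10, 1.0, 0.1 and 0.01 μM) with 48 h continuous drug exposure. Cell growth was estimated by sulforhodamine B protein staining. GI50 is the drug concentration that gives a 50% reduction in net protein increase relative to control cells over the incubation.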

[5] = system: IGROV-1; assay: Anticancer activity against human IGROV1 cells after 48 hrs by sulforhodamine B assay; assay type: functional; conditions: IGROV-1, 48 h; method in brief: as §4
[6] = system: DU-145; assay: Cytotoxicity against human DU145 cells; assay type: cell-based; method in brief: as §1
[7] = system: SNB-19; assay: Anticancer activity against human SNB19 cells after 48 hrs by sulforhodamine B assay; assay type: functional; conditions: SNB-19, 48 h; method in brief: as §4
[8] = system: U-251; assay: Anticancer activity against human U251 cells after 48 hrs by sulforhodamine B assay; assay type: functional; conditions: U-251, 48 h; method in brief: as §2
[9] = system: EKVX; assay: Cytotoxicity against human EKVX cells; assay type: cell-based; method in brief: as §1
[10] = system: M14; assay: Cytotoxicity against human M14 cells; assay type: cell-based; method in brief: as §1
[11] = system: T47D; assay: Anticancer activity against human T47D cells after 48 hrs by sulforhodamine B assay; assay type: functional; method in brief: as §2
[12] = system: NCI-H226; assay: Anticancer activity against human NCI-H226 cells after 48 hrs by sulforhodamine B assay; assay type: functional; conditions: NCI-H226, 48 h; method in brief: as §4
[13] = system: LOX IMVI; assay: Anticancer activity against human LOXIMVI cells after 48 hrs by sulforhodamine B assay; assay type: functional; method in brief: as §4
[14] = system: SK-OV-3; assay: Cytotoxicity against human SKOV3 cells; assay type: cell-based; method in brief: as §1
[15] = system: HCT-116; assay: Cytotoxicity against human HCT116 cells; assay type: cell-based; method in brief: as §1
[16] = system: LOX IMVI; assay: Cytotoxicity against human LOXIMVI cells; assay type: cell-based; method in brief: as §1
[17] = system: SR; assay: Cytotoxicity against human SR cells; assay type: cell-based; method in brief: as §3
[18] = system: UACC-257; assay: Anticancer activity against human UACC257 cells after 48 hrs by sulforhodamine B assay; assay type: functional; conditions: UACC-257, 48 h; method in brief: as §2
[19] = system: SK-OV-3; assay: Anticancer activity against human SKOV3 cells after 48 hrs by sulforhodamine B assay; assay type: functional; conditions: SK-OV-3, 48 h; method in brief: as §4
[20] = system: MOLT-4; assay: Anticancer activity against human MOLT4 cells after 48 hrs by sulforhodamine B assay; assay type: functional; conditions: MOLT-4, 48 h; method in brief: as §4
[21] = system: OVCAR-4; assay: Anticancer activity against human OVCAR4 cells after 48 hrs by sulforhodamine B assay; assay type: functional; conditions: OVCAR-4, 48 h; method in brief: as §4
[22] = system: SF-295; assay: Anticancer activity against human SF295 cells after 48 hrs by sulforhodamine B assay; assay type: functional; conditions: SF-295, 48 h; method in brief: as §4
[23] = system: CCRF-CEM; assay: Anticancer activity against human CCRF-CEM cells after 48 hrs by sulforhodamine B assay; assay type: functional; method in brief: as §4
[24] = system: NCI-H226; assay: Cytotoxicity against human NCI-H226 cells; assay type: cell-based; method in brief: as §1
[25] = system: DU-145; assay: Anticancer activity against human DU145 cells after 48 hrs by sulforhodamine B assay; assay type: functional; conditions: DU-145, 48 h; method in brief: as §4
[26] = system: Hs-578T; assay: Cytotoxicity against human Hs578T cells; assay type: cell-based; method in brief: as §1
[27] = system: RXF 393; assay: Cytotoxicity against human RXF393 cells; assay type: cell-based; method in brief: as §1
[28] = system: SK-MEL-28; assay: Anticancer activity against human SK-MEL-28 cells after 48 hrs by sulforhodamine B assay; assay type: functional; conditions: SK-MEL-28, 48 h; method in brief: as §4
[29] = system: A549; assay: Cytotoxicity against human A549 cells; assay type: cell-based; method in brief: as §1
[30] = system: CAKI-1; assay: Anticancer activity against human Caki1 cells after 48 hrs by sulforhodamine B assay; assay type: functional; conditions: CAKI-1, 48 h; method in brief: as §4
[31] = system: RPMI-8226; assay: Anticancer activity against human RPMI8226 cells after 48 hrs by sulforhodamine B assay; assay type: functional; conditions: RPMI-8226, 48 h; method in brief: as §4
[32] = system: SF-268; assay: Anticancer activity against human SF268 cells after 48 hrs by sulforhodamine B assay; assay type: functional; conditions: SF-268, 48 h; method in brief: as §4
[33] = system: CCRF-CEM; assay: Cytotoxicity against human CCRF-CEM cells; assay type: cell-based; method in brief: as §1
[34] = system: HOP-62; assay: Anticancer activity against human HOP62 cells after 48 hrs by sulforhodamine B assay; assay type: functional; conditions: HOP-62, 48 h; method in brief: as §4
[35] = system: HT-29; assay: Anticancer activity against human HT-29 cells after 48 hrs by sulforhodamine B assay; assay type: functional; conditions: HT-29, 48 h; method in brief: as §4
[36] = system: NCI-H460; assay: Anticancer activity against human NCI-H460 cells after 48 hrs by sulforhodamine B assay; assay type: functional; conditions: NCI-H460, 48 h; method in brief: as §4
[37] = system: HCC 2998; assay: Anticancer activity against human HCC2998 cells after 48 hrs by sulforhodamine B assay; assay type: functional; conditions: HCC 2998, 48 h; method in brief: as §4
[38] = system: OVCAR-3; assay: Cytotoxicity against human OVCAR3 cells; assay type: cell-based; method in brief: as §1
[39] = system: HT-29; assay: Cytotoxicity against human HT-29 cells; assay type: cell-based; method in brief: as §1
[40] = system: NCI-H522; assay: Cytotoxicity against human NCI-H522 cells; assay type: cell-based; method in brief: as §1
[41] = system: HOP-62; assay: Cytotoxicity against human HOP62 cells; assay type: cell-based; method in brief: as §1
[42] = system: MDA-MB-435; assay: Anticancer activity against human MDA-MB-435 cells after 48 hrs by sulforhodamine B assay; assay type: functional; conditions: MDA-MB-435, 48 h; method in brief: as §4
[43] = system: HCT-116; assay: Anticancer activity against human HCT116 cells after 48 hrs by sulforhodamine B assay; assay type: functional; conditions: HCT-116, 48 h; method in brief: as §4
[44] = system: RXF 393; assay: Anticancer activity against human RXF393 cells after 48 hrs by sulforhodamine B assay; assay type: functional; conditions: RXF 393, 48 h; method in brief: as §4
[45] = system: HCC 2998; assay: Cytotoxicity against human HCC2998 cells; assay type: cell-based; method in brief: as §1
[46] = system: SNB-75; assay: Cytotoxicity against human SNB75 cells; assay type: cell-based; method in brief: as §3
[47] = system: 786-0; assay: Cytotoxicity against human 786-0 cells; assay type: cell-based; method in brief: as §1
[48] = system: NCI-H460; assay: Cytotoxicity against human NCI-H460 cells; assay type: cell-based; method in brief: as §1
[49] = system: SN12C; assay: Anticancer activity against human SN12C cells after 48 hrs by sulforhodamine B assay; assay type: functional; method in brief: as §4
[50] = system: IGROV-1; assay: Cytotoxicity against human IGROV1 cells; assay type: cell-based; method in brief: as §1
[51] = system: OVCAR-8; assay: Anticancer activity against human OVCAR8 cells after 48 hrs by sulforhodamine B assay; assay type: functional; conditions: OVCAR-8, 48 h; method in brief: as §4
[52] = system: BT-549; assay: Cytotoxicity against human BT549 cells; assay type: cell-based; method in brief: as §1
[53] = system: HCT-15; assay: Anticancer activity against human HCT15 cells after 48 hrs by sulforhodamine B assay; assay type: functional; conditions: HCT-15, 48 h; method in brief: as §4

## Oc1ccc(Cc2ccc(O)c(C3CC(c4ccc(Cl)cc4)=NN3)c2)cc1C1CC(c2ccc(Cl)cc2)=NN1 (stereo not drawn)
[1]
  LC50: > 100 µM
[2]
  GI50: 1.83 µM
[3]
  LC50: > 100 µM
[4]
  GI50: 3.63 µM
[5]
  GI50: 4.11 µM
[6]
  LC50: > 100 µM
[7]
  GI50: 3.64 µM
[8]
  GI50: 1.8 µM
[9]
  LC50: > 100 µM
[10]
  LC50: > 100 µM
[11]
  GI50: 3.79 µM
[12]
  GI50: 4.74 µM
[13]
  GI50: 1.82 µM
[14]
  LC50: > 100 µM
[15]
  LC50: > 100 µM
[16]
  LC50: > 100 µM
[17]
  LC50: > 100 µM
[18]
  GI50: 2.56 µM
[19]
  GI50: 4.43 µM
[20]
  GI50: 2.7 µM
[21]
  GI50: 3.54 µM
[22]
  GI50: 1.47 µM
[23]
  GI50: 1.94 µM
[24]
  LC50: > 100 µM
[25]
  GI50: 3.46 µM
[26]
  LC50: > 100 µM
[27]
  LC50: > 100 µM
[28]
  GI50: 9.84 µM
[29]
  LC50: > 100 µM
[30]
  GI50: 2.67 µM
[31]
  GI50: 5.09 µM
[32]
  GI50: 3.22 µM
[33]
  LC50: > 100 µM
[34]
  GI50: 4.16 µM
[35]
  GI50: 7.25 µM
[36]
  GI50: 2.15 µM
[37]
  GI50: 4.88 µM
[38]
  LC50: > 100 µM
[39]
  LC50: > 100 µM
[40]
  LC50: 46.2 µM
[41]
  LC50: > 100 µM
[42]
  GI50: 3.21 µM
[43]
  GI50: 1.85 µM
[44]
  GI50: 3.99 µM
[45]
  LC50: > 100 µM
[46]
  LC50: > 100 µM
[47]
  LC50: > 100 µM
[48]
  LC50: > 100 µM
[49]
  GI50: 2.86 µM
[50]
  LC50: > 100 µM
[51]
  GI50: 2.46 µM
[52]
  LC50: > 100 µM
[53]
  GI50: 2.51 µM
